Experimental findings from ChEMBL document CHEMBL1151276, “Antiviral Terpenoid Constituents of Ganoderma pfeifferi” (J Nat Prod, 2005) are described below.

Structures are written as SMILES. In brackets after ≈: the same amount, converted by molar mass. Activity calls are given as the source filed them. No cut-off for these calls is given here.

Holding throughout (format): functional, organism-based
One experiment relates to Candida maltosa. Description: Antimicrobial activity against Candida maltosa SBUG 700 at 200 ug/disk by agar diffusion method. In a few lines:
(§1)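 Agar diffusion per European Pharmacopoeia. Antibiotic medium No. 1 inoculated with cell suspension and poured into plates. Paper disks loaded with 200 µg substance placed on the cooled agar, then prediffused 2 h in a refrigerator. Incubation 18 h at 37 °C (C. maltosa at 27 °C). Inhibition zone diameters read at end of incubation. Penicillin G positive control.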
In general terms: Agar diffusion results depend on both activity and mobility in agar.

A further experiment deals with Influenza A virus. Description: Antiviral activity against influenza A virus infected in MDCK cells. In short, it runs like this:
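Each compound (1.0 mg) was dissolved in 100 µL methanol, then in MEM, giving a 1 mg/mL stock. Compounds were tested at noncytotoxic concentrations against influenza A virus and HSV type I.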

The test system of a further experiment is Staphylococcus aureus. Description: Antimicrobial activity against Staphylococcus aureus ATCC 6538 at 200 ug/disk by agar diffusion method. In a few lines:
as §1

In the next experiment the test system is Escherichia coli. Description: Antimicrobial activity against Escherichia coli ATCC 11229 at 200 ug/disk by agar diffusion method. In a few lines: as §1

Turning to `C/C(=C\CC[C@@H](C)[C@H]1CC[C@@]2(C)C3=C(CC[C@]12C)[C@@]1(C)CCC(=O)C(C)(C)[C@@H]1CC3=O)CO` [GANODERONE A], the outcome in the experiment with Candida maltosa, in the experiment on Influenza A virus, with Staphylococcus aureus and in the experiment with Escherichia coli was inactive.
Take `C/C(C=O)=C\CC[C@@H](C)[C@H]1CC[C@@]2(C)C3=C(CC[C@]12C)[C@@]1(C)CCC(=O)C(C)(C)[C@@H]1CC3=O` [LUCIALDEHYDE B]: the result in the experiment with Candida maltosa, in the experiment on Staphylococcus aureus and with Escherichia coli was inactive. In the experiment on Influenza A virus, the IC50 – broadly, the point on the concentration scale where inhibition reaches its midpoint – worked out at 3 µg/mL (≈ 6.63 µM).
As to `C/C(C=O)=C\CC[C@@H](C)[C@H]1CC[C@@]2(C)C3=CC[C@H]4C(C)(C)C(=O)CC[C@]4(C)C3=CC[C@]12C` [GANODERAL A], the result in the experiment with Influenza A virus was inactive.
`CC(CC(=O)C[C@@](C)(O)C1=C[C@H](O)[C@]2(C)[C@]1(C)C(=O)C=C1[C@@]3(C)CCC(=O)C(C)(C)[C@@H]3C[C@H]3O[C@@]132)C(=O)O` (stereo not given in full): the result in the experiment with Candida maltosa, in the experiment with Staphylococcus aureus and in the experiment on Escherichia coli was inactive.
Take `NC12CC3CC(CC(C3)C1)C2.O=S(=O)(O)O` [AMANTADINE SULFATE]: the IC50 with Influenza A virus was 15 µg/mL.
For `CC(C)[C@@H](C)/C=C/[C@@H](C)[C@H]1CC[C@H]2C3=CC[C@H]4C[C@@H](O)CC[C@]4(C)[C@H]3CC[C@]12C`, the outcome in the experiment with Candida maltosa, with Staphylococcus aureus and in the experiment on Escherichia coli was inactive. Inhibition with Influenza A virus was half-maximal at 0.78 µg/mL (≈ 1.96 µM) (IC50).
With `CC(C)[C@@H](C)/C=C/[C@@H](C)[C@H]1CC[C@H]2C3=CCC4CC(=O)CC[C@]4(C)[C@H]3CC[C@]12C` (stereo not given in full), the outcome in the experiment on Candida maltosa, with Staphylococcus aureus and in the experiment on Escherichia coli was inactive.
In the experiment on Influenza A virus, `C[C@H](CCC1OC1(C)CO)[C@H]1CC[C@@]2(C)C3=C(CC[C@]12C)[C@@]1(C)CCC(=O)C(C)(C)[C@@H]1CC3=O` (stereo not given in full) [GANODERONE C] returned an IC50 of 2.6 µg/mL (≈ 5.52 µM).
For `C/C(=C\CC[C@@H](C)[C@H]1CC[C@@]2(C)C3=CC[C@H]4C(C)(C)C(=O)CC[C@]4(C)C3=CC[C@]12C)CO` [GANODEROL A], the outcome in the experiment on Candida maltosa, with Influenza A virus, in the experiment with Staphylococcus aureus and in the experiment on Escherichia coli was inactive.
